# Hits are enriched below; roughly 3.1% of the tested compounds scored in any of these assays.
# HSF1 activator: increases HSF-1 driven luciferase reporter signal. NIH3T3-HGL HSF-1 luciferase reporter, MG132, 8 h; 100% = twice DMSO control signal. activation, % at 9 µM. actives 1.7% (n = 300,000);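 active = mean replicate activation of at least 50% with a set share of replicates each reaching 50%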;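 note: 0% = median of the neutral control wells and 100% = twice that signal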
# HSF1 inhib: HSF1 inhibition | NIH3T3-HGL HSE-luciferase, MG132-induced, luminescence 8 h; stronger effect = lower value | activity change, negative = inhibition, % at 7.5 µM (by protocol) | actives 0.77% (n = 300,000) | AID 2098;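 active = more than half of replicate wells show activity change below -50%, luminescence cut by over half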;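 note: luciferase reports HSF-1 transcriptional activity via heat shock element; 0% = median of DMSO wells and -100% = zero luminescence signal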
# HKDC1 inhibitor: inhibitors of human hexokinase HKDC1. Q2TB90. recombinant HKDC1, G6PDH/diaphorase resazurin coupled fluorescence. inhibition, % at 20 µM. actives 0.16% (n = 340,000). AID 493160;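 active = inhibition above about 35% when tested at 20 µM, limit read from the data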;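 note: plate controls were DMSO wells with enzyme for no effect and DMSO wells lacking enzyme for full effect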
# Target sequence (Q2TB90 whole entry, looked up): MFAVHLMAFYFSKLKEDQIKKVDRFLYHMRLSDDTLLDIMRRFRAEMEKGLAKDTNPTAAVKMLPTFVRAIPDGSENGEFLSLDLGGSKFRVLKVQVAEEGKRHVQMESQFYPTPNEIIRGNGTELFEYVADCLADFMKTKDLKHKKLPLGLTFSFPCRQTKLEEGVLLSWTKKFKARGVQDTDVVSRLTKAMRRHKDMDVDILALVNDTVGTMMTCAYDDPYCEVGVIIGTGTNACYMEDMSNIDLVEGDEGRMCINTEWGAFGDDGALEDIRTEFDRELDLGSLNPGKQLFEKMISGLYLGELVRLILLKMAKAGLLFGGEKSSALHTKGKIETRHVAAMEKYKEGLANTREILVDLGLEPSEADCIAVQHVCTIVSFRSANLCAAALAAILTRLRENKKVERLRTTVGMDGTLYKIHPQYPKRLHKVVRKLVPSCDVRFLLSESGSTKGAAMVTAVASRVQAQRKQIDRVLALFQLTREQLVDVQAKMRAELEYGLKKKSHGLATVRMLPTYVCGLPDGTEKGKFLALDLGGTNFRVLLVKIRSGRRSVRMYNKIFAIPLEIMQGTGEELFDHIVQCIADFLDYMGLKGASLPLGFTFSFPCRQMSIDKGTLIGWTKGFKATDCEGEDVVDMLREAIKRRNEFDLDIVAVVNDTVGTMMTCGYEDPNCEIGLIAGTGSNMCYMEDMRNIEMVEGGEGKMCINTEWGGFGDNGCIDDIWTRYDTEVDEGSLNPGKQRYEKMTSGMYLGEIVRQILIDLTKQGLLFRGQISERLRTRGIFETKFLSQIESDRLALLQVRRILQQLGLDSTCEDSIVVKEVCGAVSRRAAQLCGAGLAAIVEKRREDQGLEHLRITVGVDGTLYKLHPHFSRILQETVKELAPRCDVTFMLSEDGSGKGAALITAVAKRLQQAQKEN
#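 System: Recombinant HKDC1 hexokinase | Amount: HKDC1 at 5 µg/mL | Reagent: Glucose with 1 mM ATP | Doses: Single 20 µM dose | Incubation: Reaction time 90 min, room temperature, protected from light | Signal: Coupled resazurin fluorescence, excitation 525 nm, emission 613 nm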
# Tb hexokinase: blocks Trypanosoma brucei hexokinase 1 activity. actives 0.11% (n = 220,000). recombinant TbHK1, G6PDH-coupled NADH A340. inhibition, % at 10 µM. AID 1430;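 active = inhibition of 50% or more in the single-dose primary screen; inactive = inhibition below 50%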
# Hsp70 activator: Hsp70 transcriptional activation, primary screen | HeLa Hsp70 promoter luciferase reporter, luminescence; scaled: vehicle 0, proteasome-inhibitor control 100% | activation, % at 10 µM | actives 0.04% (n = 200,000);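 active = activation above the mean across all tested compounds plus 3 SD, cutoff set per campaign, cut at about 5.5% in these data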;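 note: 100% = MG132 at 30 µM as the positive control and 0% = DMSO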
# HSP90 refold inh: inhibitors of HSP90 luciferase refolding in rabbit reticulocyte lysate; luciferase refolding luminescence, 3 h; inhibition, % at 5.6 µM; actives 0.91% (n = 290,000); AID 1789;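 active = inhibition above the screen-wide mean plus 3 SD, computed separately per campaign, cut at about 16% in these data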;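 note: 0% = DMSO wells and 100% = 60 µM geldanamycin wells; inhibitors lower the luminescence because luciferase stays unfolded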
# Active calls of the source: *; ? = inconclusive; . = not tested or not shown.
SMILES,HSF1 activator,HSF1 inhib,HKDC1 inhibitor,Tb hexokinase,Hsp70 activator,HSP90 refold inh
COc1ccc(OCC(=O)Nc2c3c(nn2-c2ccccc2)CS(=O)(=O)C3)cc1,-0.4,-6.5,9.5,.,.,-1.5
O=C(COc1cc2oc(=O)c3c(c2cc1Cl)CCCC3)N1C[C@H]2C[C@@H](C1)c1cccc(=O)n1C2,19.1,7.2,18.3,.,.,-0.8
S=C(NCc1ccccc1)N1CCN(C(=S)NCc2ccccc2)CC1,.,.,2.2,.,.,.
Brc1ccc2c(c1)C(c1cccnc1)=NNC(c1cccs1)=N2,64.0*,26.2,1.1,25.3,-0.4,-3.0
CCOc1ccc2[nH]c(=O)c(CN(Cc3ccc(F)cc3)C(=O)c3ccco3)cc2c1,74.6*,22.7,5.5,0.7,0.3,-1.4
Cn1c(/C=N/Nc2nc3ccccc3[nH]2)nc2ccccc21,20.6,9.7,-7.2,-18.7,0.7,8.6
c1ccc(Cn2nnnc2C(c2cccs2)N2CCCCCC2)cc1 (centres undefined),21.9,0.1,0.6,4.1,-0.2,0.2
COc1ccc(N(CCCN2C(=O)c3cccc4cccc(c34)C2=O)C(=O)c2ccncc2)cc1,-4.2,-1.0,14.2,-10.4,-0.1,1.5
Cc1ccc(C(=O)NCCCN2CCN(CCCNC(=O)c3ccc(C)cc3)CC2)cc1,-3.9,-6.3,-6.4,.,.,.
Nc1nonc1-n1nnc(C(=O)N/N=C/c2ccc(OCc3ccccc3)cc2)c1COc1ccc(F)cc1,3.5,3.5,-7.4,-36.8,.,-1.0
Cc1cccc(/C(N)=N/OC(=O)COc2ccccc2Cl)c1,.,.,-6.2,-0.3,-0.1,-2.2
Cc1cccc2cc3c(nc12)SC(=NCC1CCCO1)N(Cc1ccco1)C3 (centres undefined),189.7*,166.3,8.2,-4.0,-0.2,8.6
CCOc1ccc(NC(=S)NC(=O)c2ccco2)cc1,52.3*,26.4,-4.1,-16.1,.,-1.4
Cn1nnnc1Sc1ncnc2scc(-c3ccc([N+](=O)[O-])cc3)c12,.,.,6.5,.,.,.
O=C(CNC(=O)c1cccc(Br)c1)N/N=C/c1cc(Br)cc(Br)c1O,-0.3,0.3,-17.2,13.0,-0.5,1.3
CCN(CCn1cccn1)C(=O)c1cc(COc2cc(C)ccc2C)on1,59.4*,20.5,-4.9,.,.,-2.0
COc1ccc(OC)c(NC(=O)/C=C/c2ccc(S(=O)(=O)N3CCOCC3)cc2)c1,.,.,-1.2,.,.,.
CCCCN(c1ccccc1)c1ncnc(N)c1[N+](=O)[O-],-55.5,-52.1*,8.4,-1.5,-0.1,-0.9
Cn1c(=O)oc2cc(S(=O)(=O)N3CCCCC3)ccc21,113.2*,47.0,-7.1,.,.,4.7
CCOC(=O)C1=C(COC(=O)C2CC(=O)N(c3ccccc3F)C2)NC(=O)NC1C (centres undefined),.,.,-1.2,.,.,.
COc1ccc(NS(=O)(=O)c2ccc(-c3ccccn3)s2)cc1,-90.1,-87.1*,-1.5,.,.,.
CCc1ccc(C(c2c(C)nn(-c3ccccc3)c2N)c2c(C)nn(-c3ccccc3)c2N)cc1,9.8,13.3,21.8,-5.2,0.1,7.6
COc1ccc(N2C(=O)C(Cl)=C(Oc3cccc(OC)c3)C2=O)cc1,136.5*,69.9,25.6,-2.7,-0.1,-0.6
CCN1C(=NCCc2cccs2)N[C@@H](c2cccs2)C(C(=O)OC)=C1C,-68.5,-60.0*,3.6,.,.,-0.2
CN1CCc2c(sc3c2c(=O)n(-c2ccc(Cl)cc2)c2nncn32)C1,-63.1,-55.1*,-2.5,-10.3,0.0,2.2
SMILES,HSF1 activator,HSF1 inhib,HKDC1 inhibitor,Tb hexokinase,Hsp70 activator,HSP90 refold inh
Cc1cc(C(=O)Cn2nc(C(=O)O)c3ccccc3c2=O)c(C)n1-c1ccc(F)cc1,7.6,-5.9,-4.9,1.1,0.0,16.8*
O=C(COC(=O)Cn1cnc2ccccc21)Nc1cc2c(cc1Cl)C(=O)c1ccccc1C2=O,74.1*,51.8,7.0,-6.6,-0.1,-3.1
NNC(=O)c1csc(COc2cc(Cl)cc(Cl)c2)n1,-2.5,3.1,0.5,-1.2,.,4.1
COc1ccccc1N=Nc1ccc(O)c2ncccc12,-79.4,-78.2*,3.7,.,.,11.7
O=S(=O)(/N=C(\c1ccccc1)N1CCOCC1)c1ccc(Cl)cc1,-7.6,-18.1,3.3,3.1,-0.5,2.4
CC1CCc2c(sc3ncnc(SCC(=O)N(C)C4CCS(=O)(=O)C4)c23)C1 (centres undefined),.,.,9.7,.,.,.
CSc1ncc(Cl)c(C(=O)Nc2cccc(C)c2)n1,.,.,-9.3,-7.8,-0.2,-1.7
CN[C@H](C)C(=O)NC[C@H]1O[C@@H](n2cnc3c(N)ncnc32)[C@H](O)[C@@H]1O,.,.,-6.5,.,.,.
COc1ccc(C(=O)C(C)OC(=O)COc2ccccc2)cc1 (centres undefined),.,.,-0.4,.,.,.
OCC1OC(n2cnc3c(NCc4ccccc4O)ncnc32)C(O)C1O (centres undefined),.,.,-3.4,.,.,.
CCN(CC)c1ncnc2ccc(Br)cc12,-58.1,-53.3*,-1.4,-14.3,-0.1,-0.5
Cc1ccc(C)c(N2CCN(C(=O)c3cc(S(=O)(=O)N4CCCC4)cn3C)CC2)c1,-74.6,-68.2*,-6.5,.,.,0.4
Cc1cccc2nc(COc3ccc(-c4ccccc4)cc3)cn12,65.1*,31.5,.,6.5,0.0,1.0
C=CCN1C(=O)c2ccc(C(=O)Nc3ccccn3)cc2C1=O,4.5,4.2,-4.1,.,.,.
CCN(C(=O)CSc1ncccc1C(=O)Oc1cccc([N+](=O)[O-])c1)c1cccc(C)c1,60.2*,29.0,4.3,-7.0,-0.6,-5.8
C(=C\c1ccccc1)/C=N/Nc1nc2ccccc2s1,28.5,9.0,-4.9,-14.1,0.8,-2.3
O=[N+]([O-])c1cc(Cl)ccc1-c1nc(-c2ccncc2)no1,19.6,10.4,-4.5,-12.4,0.0,1.4
CC(=O)Nc1ccc2nc(C3CC3)n(Cc3ccc(Cl)cc3)c(=O)c2c1,?,54.5,4.0,6.4,-0.1,0.8
Clc1ccccc1OCc1nc(-c2ccccn2)no1,59.8*,28.1,-0.2,3.1,0.3,7.7
Cc1ccc(C)c(OCc2cc(C(=O)N(C)Cc3nccs3)no2)c1,8.3,8.3,-0.4,.,.,-3.1
O=C(Nc1nc2c(s1)CCCC2)c1ccc(Br)s1,59.5*,34.0,-7.4,2.5,-0.2,4.3
O=C(CCc1ccccc1)Nc1ccc2ccccc2n1,92.3*,41.3,-6.8,4.9,0.1,-2.7
Cc1ccc(S(=O)(=O)N2CCN(C(=O)Cc3c(F)cccc3Cl)CC2)cc1,-14.8,3.5,-5.1,.,.,.
Cc1cc(C)c(S(=O)(=O)c2cccc(Cl)c2)c(=O)[nH]1,4.0,-7.9,-1.3,.,.,-3.5

# Screens as filed in PubChem.
